M5 antag: CHRM5 antagonism in calcium assay | P08912 | CHO-hM5 cells, Fluo-8 calcium fluorescence, ACh EC80 | inhibition, % at 3 µM | actives 0.59% (n = 360,000);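 active means inhibition above a per-plate cutoff, the mean of that plate's test compounds plus 3 SD, cut at about 27% in these data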;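 further: 0% = acetylcholine EC80 with DMSO and 100% = DMSO without agonist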
CHRM5 agonist: CHRM5 agonism in calcium assay | P08912 | CHO-K1 hM5 cells, Fluo-8 calcium fluorescence; 0% DMSO wells, 100% maximal acetylcholine response | AID 624037 | actives 0.19% (n = 360,000) | activation, % at 3 µM;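 active means activation above the run's mean over test compounds plus 3 SD, cut at about 23% in these data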;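 further: signal is peak over basal fluorescence ratio across the kinetic read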
CHRM4 PAM: CHRM4 positive allosteric modulation. P08173. CHO-K1 hM4/Gqi5, Fluo-8 calcium fluorescence, ACh EC20; 0% = ACh EC20, 100% = maximal ACh. activation, % at 3 µM. actives 0.4% (n = 360,000). AID 624126;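 active means activation above its plate's cutoff, the mean activation of sample wells plus 3 SD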
Target sequence (P08173 whole entry, looked up): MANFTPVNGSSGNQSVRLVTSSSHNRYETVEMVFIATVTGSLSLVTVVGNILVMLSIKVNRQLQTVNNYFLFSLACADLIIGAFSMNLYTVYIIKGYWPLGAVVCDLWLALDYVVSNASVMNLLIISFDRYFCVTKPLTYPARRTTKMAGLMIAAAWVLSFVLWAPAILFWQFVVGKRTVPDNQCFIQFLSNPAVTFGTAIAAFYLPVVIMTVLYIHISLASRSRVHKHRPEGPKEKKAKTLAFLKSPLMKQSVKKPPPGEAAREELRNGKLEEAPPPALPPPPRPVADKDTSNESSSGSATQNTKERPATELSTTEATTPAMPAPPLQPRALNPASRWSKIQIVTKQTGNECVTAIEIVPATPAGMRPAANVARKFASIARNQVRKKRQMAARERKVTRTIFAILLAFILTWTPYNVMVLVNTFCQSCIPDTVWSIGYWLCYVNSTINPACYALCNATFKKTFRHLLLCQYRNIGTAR
CHRM4 agonist: agonists of human muscarinic M4 receptor (CHRM4); CHO-K1 hM4/Gqi5, Fluo-8 calcium fluorescence; vehicle 0%, full acetylcholine response 100%; activation, % at 3 µM; actives 0.14% (n = 360,000); AID 624127;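 active means activation above the run mean over all test wells plus 3 SD, cut at about 32% in these data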;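 further: peak over basal fluorescence ratio per well then scaled between controls; 0% = DMSO wells and 100% = acetylcholine at EC100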
M5 PAM: positive allosteric modulators of human muscarinic M5 receptor; P08912; CHO-K1 hM5, Fluo-8 calcium, ACh EC20 PAM; 0% = ACh EC20, 100% = ACh EC100; activation, % at 3 µM; actives 0.3% (n = 360,000);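 active means activation above the run cutoff, the mean activation of all test compounds plus 3 SD, cut at about 18% in these data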
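Test system: CHO-K1 hM5 cells / Doses: single-point, 3 µM nominal / Times: Post-acetylcholine fluorescence recording 140 s / Technique: Fluo-8 calcium fluorescence / Measure: Max/basal fluorescence ratio as % of EC20–EC100 ACh window / Benchmarks: low control EC20 acetylcholine (0%), high control EC100 acetylcholine (100%) / Replicates: one well per compound, no replicates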
M4 antag: blocks acetylcholine activation of human M4 receptor. inhibition, % at 3 µM. AID 624125. P08173. actives 0.73% (n = 360,000). CHO-hM4 cells, ACh EC80, Fluo-8 calcium fluorescence;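 active means inhibition above its plate's cutoff, the mean inhibition of sample wells plus 3 SD, cut at about 27% in these data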;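 further: 0% = acetylcholine EC80 with DMSO and 100% = DMSO without agonist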
* = called active by the depositor. Most compounds without a hit are left out; they make up all but 1.8% or so of the library.

SMILES	M5 antag	CHRM5 agonist	CHRM4 PAM	CHRM4 agonist	M5 PAM	M4 antag
O=c1cc(CN2CCOCC2)c2ccccc2o1	-8.4	0.2	5.6	2.0	-3.5	-1.2
O=C(Nc1ccccc1)Nc1ccccc1NS(=O)(=O)c1cccs1	3.4	8.0	-6.0	12.8	-15.1	-17.2
Nc1nc2ccc(Cl)cc2cc1C(=O)NCCc1c[nH]c2ccccc12	26.1	8.5	-13.9	20.1	-23.6	28.3*
CCCCn1nnc(NC(=O)CC23CC4CC(CC(C4)C2)C3)n1	3.3	2.7	15.2*	0.8	2.4	-8.1
COc1cc2c(cc1Cl)/C(=C\CCN(C)C)c1ccccc1S2	25.0	-4.0	-34.6	8.5	-17.8	33.1*
COc1ccc(OCC(=O)NNC(=S)NC(=O)C2CC2)cc1	-5.7	-3.9	8.6	0.5	-1.8	-11.0
N#CCCN(Cc1cccnc1)C(=S)NC(=O)c1ccccc1	11.9	1.0	-1.0	0.3	1.7	4.8
CCCNC(=O)c1cc(C2CCCN(C(=O)c3ccc(OC)cc3)C2)on1 (stereo not given)	5.3	0.7	-5.6	1.9	-2.2	3.0
Nc1ccc2c(c1)C(=O)CCC2	-5.3	4.5	-0.3	0.9	-5.2	-3.2
Cc1cc(N)n(-c2ccc([N+](=O)[O-])cc2)n1	-17.7	5.0	9.6	3.4	20.1*	-15.1
CCC1CCCCN1CCCNC(=O)c1ccc2c(c1)N(Cc1c(F)cccc1Cl)C(=O)CS2 (stereo not given)	75.5*	-11.1	-27.9	2.5	-19.2	99.5*
CCOC(=O)C1C(=O)C=C(/C=C/c2ccc(N(C)C)cc2)CC1c1ccccc1 (stereo not given)	19.7	28.6*	-12.2	13.7	-9.2	13.1
CS(=O)(=O)c1ccc(Cl)c(NC(=O)COC(=O)CNC(=O)c2sc3ccccc3c2Cl)c1	4.7	1.7	0.1	1.2	-1.3	-11.5
O=C(Nc1ncc(Cc2ccc(SC(F)F)cc2)s1)c1ccc(OC(F)F)cc1	15.1	2.0	20.8*	3.4	-2.7	7.1
C[C@@H]1CC=C[C@H]2[C@H]1C(=O)N(Cc1ccccc1)[C@H]2c1ccc2ccccc2c1Br	0.4	0.8	2.3	0.1	22.1*	-7.9
CC1(C(=O)OCC(=O)Nc2ccc(C(N)=O)cc2)CC1(Cl)Cl (stereo not given)	0.7	-1.9	7.8	0.1	7.7	-11.9
Cc1cc(C)c(-c2c(O)c3cccc4c3n(c2=O)CCC4)c(C)c1	-0.9	-5.9	-3.4	-0.3	-0.8	0.2
CC(C)NC(=O)N(C)C[C@@H]1OCc2cnnn2CCCC(=O)N([C@@H](C)CO)C[C@H]1C	-1.2	0.1	10.8	0.8	3.3	-4.2
COc1ccccc1CNc1nc(NCc2ccccc2)nc2ccsc12	76.0*	35.9*	-15.2	75.3*	-22.0	92.3*
CC(=O)C1=C(O)C(=O)N(c2ccc(C(=O)O)cc2)C1c1ccc([N+](=O)[O-])cc1 (stereo not given)	9.9	-2.0	2.1	0.2	-2.9	4.5
O=C(CN1CCOCCOCCOCC1)Nc1ccccc1	10.8	1.8	5.4	2.0	-4.5	2.0
N#Cc1ccc[n+](CC(=O)c2ccc(Cl)cc2)c1	-10.1	4.5	3.3	0.5	22.8*	-18.5
CCOc1ccc(NS(=O)(=O)c2ccc(NC(=S)NC(C)=O)cc2)cc1	3.3	25.3*	-6.2	25.6	-6.5	6.6
C=CC[N+]1(CC#CCOC(c2ccccc2)c2ccccc2)CCOCC1	0.7	-7.3	-11.4	-0.1	0.1	9.7
COc1ccc(C(=O)N/C(=C\c2ccc3c(c2)OCO3)C(=O)N2CCOCC2)cc1	2.3	-1.9	-1.6	0.7	1.1	0.2

High-throughput results: PubChem, The Scripps Research Institute Molecular Screening Center
